Test results published in article PMC2913404 (Neurobiology of disease, 2010).
Positions of bridges follow the written chain, without caps; N, C: chain ends. Residues, ends and D or L forms follow the SMILES beside them. *: point of attachment. Biotin = O=C1N[C@H]2[C@H](CS[C@H]2CCCCC(=O)*)N1

Columns and labels:
[1] = test system: Aβ1–40 peptide (amyloid aggregation); experiment: Thioflavin T amyloid formation assay, Aβ1–40; type: biochemical; details: Aβ1–40 50µM + peptide 50µM, 5 days, 37°C, n=3 (Fig 1C)
How it was run: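 Aβ1–40 (50 µM; stored frozen in DMSO) was mixed with equimolar test peptide (50 µM) and incubated 5 days at 37°C until amyloid formation saturated. Thioflavin T was then added, and signal was read at 490 nm with excitation at 445 nm.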

[2] = test system: Aβ1–42 peptide (amyloid aggregation); experiment: Thioflavin T amyloid formation assay, Aβ1–42; type: biochemical; details: Aβ1–42 50µM + peptide 50µM, 5 hours, 37°C, n=3 (Fig 1C)
How it was run: (§1)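 Aβ1–40 or Aβ1–42 (50 µM) was mixed equimolar with peptide (50 µM) at 37°C until amyloid formation saturated: 5 days for Aβ1–40, 5 hours for Aβ1–42. Time courses set the read point. Thioflavin T was then added and read at 490 nm with excitation at 445 nm. Aβ alone served as positive control; peptide alone was read as background.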

[3] = Self-aggregation of SDPM1 by Thioflavin T; type: physicochemical; details: SDPM1 added alone, over time
Aβ1–42 peptide = experiment: Amyloid trapping assay, SDS-PAGE and Aβ1–40/42 immunoblot; type: biochemical; details: SDS-PAGE/immunoblot after mixing with Aβ1–42 (Fig 1G, 1H)
How it was run: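 Aβ1–42 (50 µM) incubated with equimolar test peptide (50 µM) or 1:500 immune serum for 5 h at 37°C. A subset of mixtures was boiled in SDS with reducing agent and run on 10–20% Tris-tricine gels, then transferred to nitrocellulose. Blots were blocked in TBST/5% milk and probed with rabbit anti-Aβ1–40/42 at 1:10,000 in TBST/2.5% milk.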

[4] = test system: low molecular weight Aβ amyloid from COS7 cells transfected with APPswe; experiment: Precipitation from APPswe-transfected COS7 lysates; type: binding, human; details: COS7 lysate 1mg; antibody 10µg or biotin-SDPM1 50µg (Fig 1I, S1A)
How it was run: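 COS7 cells grown in DMEM/10% FCS were transfected at 40% confluence with V5-tagged human APP695, wild type or Swedish. At 48 h cells were lysed in 1% NP40/0.1% SDS/deoxycholate/EDTA buffer with protease inhibitors, sonicated and cleared at 16000g. Lysate (1 mg) was incubated overnight at 4°C with antibody (10 µg) or biotinylated peptide (50 µg), the latter captured on streptavidin agarose. Precipitates were analysed by SDS-PAGE and Aβ immunoblot.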

SDPM1 / SDPM2 peptide = experiment: Serum antibody titer to SDPM1/SDPM2 after immunization; type: in vivo, mouse; details: for SDPM1-specific antibody titer (SDPM1 minus SDPM2 titer): average, SEM, n=7–12 animals (Fig 2A); for antibody titers to SDPM1 and SDPM2: young (5 to 12 months), end of experiment (S2A)
Aβ amyloid = experiment: Serum antibody titer to Aβ amyloid after immunization; type: in vivo, mouse; details: for Aβ amyloid antibody titer: young, significant vs Mock (Fig 2C)
[5] = test system: fibrillar Aβ amyloid plaques in APPswePSEN1(A246E) mouse brain; experiment: Amyloid plaque burden, number and area; type: in vivo
[6] = test system: Aβ1–40/1–42 in APPswePSEN1(A246E) mouse brain; experiment: Aβ1–40/1–42 immunostaining of brain; type: in vivo; details: for Aβ1–40/42 immunostaining signal, % of control: young, with adjuvant
How it was run: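 After monthly s.c. streptavidin-peptide conjugate immunization with adjuvant, brains were collected after PBS exsanguination and bisected, then snap-frozen or fixed overnight in 2% paraformaldehyde. Some sagittal sections were pretreated with 90% formic acid for 4 min. Sections were blocked 2 h in 10% goat serum, given rabbit anti-Aβ1–40/42 overnight at 4°C, then Cy3 secondary for 1 h. Eight to twelve sections 80 µm apart were imaged at 10X with a fixed threshold.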

[7] = test system: Aβ1–40 in APPswePSEN1(A246E) mouse brain; experiment: Aβ1–40 brain peptide level; type: in vivo; details: with adjuvant
How it was run: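 Transgenic mice received monthly subcutaneous injections of biotinylated test peptide (100 µg) conjugated overnight at 4°C to 25 µg streptavidin in TBS, emulsified 1:1 with adjuvant. TiterMax Gold was used first, then Freund's incomplete. Schedules ran 5–12 months (8 injections) or 12–18 months (7). Mock controls got TBS plus adjuvant. Brain Aβ1–40 ELISA was read at 450 nm against peptide standard curves and reported as µg/g wet brain weight.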

[8] = test system: Aβ1–42 in APPswePSEN1(A246E) mouse brain; experiment: Aβ1–42 brain peptide level; type: in vivo; details: with adjuvant
[9] = test system: Aβ amyloid species in APPswePSEN1(A246E) cortex; experiment: Aβ/APP immunoblot of soluble cortex fraction; type: in vivo, mouse; details: immunoblot (Fig 3G)
APPswePSEN1(A246E) mice = experiment: Morris water maze; type: in vivo, mouse
[10] = test system: APPswePSEN1(A246E) mouse brain; experiment: Brain inflammation immunostaining; type: in vivo; details: young and old; for reduction of CD68 immunostaining: significant (Fig 5D); for GFAP staining signal: with adjuvant (Fig 5C); for Iba1 staining signal: with adjuvant (Fig 5E)
[11] = test system: monovalent Aβ1–40 peptide; details: ref Kang et al., 2003; cited from earlier work
[12] = test system: monovalent Aβ1–42 peptide; details: ref Kang et al., 2003; cited from earlier work
[13] = test system: amyloid plaques in AD brain; details: ref Kang et al., 2003; cited from earlier work
[14] = test system: Aβ amyloid (Aβ1–40 or Aβ1–42); experiment: Thioflavin T amyloid formation assay, Aβ form not distinguished; type: biochemical; details: peptide 50µM + Aβ1–40 or Aβ1–42 50µM, 37°C, n=3 (Fig 1C)
How it was run: as §1

[15] = old, in most instances (Fig 3D–F)
[16] = young, in all instances, n=7–12 animals (Fig 3A–C)
[17] = young, soluble and insoluble, cortex, hippocampus (Fig 3A, B)

CC(C)C[C@@H]1NC(=O)[C@H](CCCNC(=N)N)NC(=O)[C@H](Cc2c[nH]c3ccccc23)NC(=O)[C@H](CCCNC(=N)N)NC(=O)CNC(=O)CNC(=O)[C@H](CCCCN)NC(=O)CNC(=O)[C@H](Cc2c[nH]c3ccccc23)NC(=O)[C@H](CC(=O)O)NC(=O)[C@@H](NC(=O)[C@H](CCC(=O)O)NC(=O)[C@H](C)NC(=O)CCCC[C@@H]2SC[C@@H]3NC(=O)N[C@@H]32)CSSC[C@@H](C(=O)NCC(=O)N2CCC[C@H]2C(=O)O)NC(=O)[C@H](C)NC(=O)[C@H](CCC(=O)O)NC(=O)[C@H]([C@@H](C)O)NC(=O)[C@H](CCCCN)NC(=O)CNC(=O)[C@H](CO)NC(=O)[C@H](C)NC(=O)CNC(=O)[C@@H]2CCCN2C(=O)[C@H](Cc2c[nH]c3ccccc23)NC1=O [SDPM1] (Biotin-AECDWGKGGRWRLWPGASGKTEACGP-OH; disulfide 3-24; C-terminus assumed)
inhibition of amyloid aggregation [1]: over 60%
inhibition of amyloid aggregation [2]: over 60%
Thioflavin T signal of peptide alone (amyloid self-formation) [3]: did not lead to development of increased Thioflavin T signal over time
effect on high MW Aβ aggregate formation (Aβ1–42 peptide): reduced formation of high molecular weight (MW) Aβ aggregates
size of trapped Aβ forms (trimers and tetramers) (Aβ1–42 peptide): 12–16 kDa
precipitation of low MW Aβ amyloid from APPswe cells [4]: tetramer Aβ amyloid precipitated from APPswe-transfected cells
SDPM1-specific antibody titer (SDPM1 minus SDPM2 titer) (SDPM1 / SDPM2 peptide; old (12 to 18 months), with adjuvant): 29 ± 6 µg/mL
predominant antibody subtype (SDPM1 / SDPM2 peptide; with adjuvant, young and old (Fig 2B)): IgG1
antibody titers to SDPM1 and SDPM2 (SDPM1 / SDPM2 peptide; without adjuvant): 2 to 15 µg/mL
antibody titers to SDPM1 and SDPM2 vs without adjuvant (SDPM1 / SDPM2 peptide; young, with adjuvant (S2A)): increased titers to SDPM1 and SDPM2
SDPM1 titers relative to SDPM2 titers (SDPM1 / SDPM2 peptide; young, without adjuvant (S2A)): increased SDPM1 titers relative to SDPM2
SDPM1-specific antibody titer (SDPM1 minus SDPM2 titer) (SDPM1 / SDPM2 peptide; young, without adjuvant): 5 ± 1 µg/mL
Aβ amyloid (Aβ1–40/42) antibody titer (Aβ amyloid; old, with adjuvant, Mock 11±6µg/mL, did not reach statistical significance (Fig 2C)): 23 ± 7 µg/mL
Aβ amyloid antibody titer (Aβ amyloid; with adjuvant, Mock 5±2µg/mL): 21 ± 7 µg/mL
Aβ amyloid antibody titer (Aβ amyloid; without adjuvant, Mock 1±1 µg/mL): 5 ± 1 µg/mL
Thioflavin S staining of fibrillar amyloid (images) ([5]; hippocampus and cortex (Fig 2D, S3–4), similar with Congo Red (not shown)): dramatically reduced
amyloid plaque burden, plaque number, plaque area, Thioflavin S staining ([5]; old, s.c. once a month with adjuvant, 12 to 18 months (Fig 2E–G, S2B)): highly significant reductions in amyloid plaque burden, plaque number, plaque area, and Thioflavin S staining
Aβ1–40/42 immunostaining signal, % of control ([6]; cortex): 25±6%
Aβ1–40/42 immunostaining signal, % of control ([6]; hippocampus): 14±3%
Aβ1–40/42 staining signal ([6]; old, with adjuvant (S2C)): also reduced in old mice
reduction in Aβ1–40 peptide level [7, 15]: greater than 50%
Aβ1–40 cerebellum level ([7]; young, cerebellum (Fig 3C)): significantly reduced
reduction in Aβ1–40 peptide level [7, 16]: greater than 50%
Aβ1–40 brain level, significance of reduction [7, 17]: significant reduction in both soluble and insoluble Aβ1–40 and Aβ1–42
reduction in Aβ1–42 peptide level [8, 15]: greater than 50%
reduction in Aβ1–42 peptide level ([8]; old, insoluble fraction, cortex (Fig 3D)): 65–75%
reduction in Aβ1–42 peptide level ([8]; old, insoluble fraction, hippocampus (Fig 3E)): 65–75%
reduction in Aβ1–42 peptide level [8, 16]: greater than 50%
Aβ1–42 brain level, significance of reduction [8, 17]: significant reduction in both soluble and insoluble Aβ1–40 and Aβ1–42
high and low MW Aβ amyloid species [9]: large reductions in both high and low MW Aβ amyloid species
escape latency (APPswePSEN1(A246E) mice; old (12 to 18 mo), with adjuvant (Fig 4D)): no improvement
probe test (APPswePSEN1(A246E) mice; old (12 to 18 mo), with adjuvant (Fig 4E)): no improvement
probe test, time in platform quadrant (APPswePSEN1(A246E) mice; young (5 to 12 mo), with adjuvant (Fig 4B)): improved significantly compared to controls, spending almost the same amount of time in the appropriate quadrant as WT animals
reduction of CD68 immunostaining ([10]; cortex, with adjuvant): ≥ 50%
reduction of CD68 immunostaining ([10]; hippocampus, with adjuvant): ≥ 50%
GFAP staining signal [10]: no significant changes
Iba1 staining signal [10]: no significant changes
CD3, CD4, CD8, B220 brain parenchymal staining ([10]; with adjuvant, not shown): no evidence for brain parenchymal staining
binding to monovalent Aβ1–40 peptide [11]: does not bind monovalent Aβ1–40 or Aβ1–42 peptide
binding to monovalent Aβ1–42 peptide [12]: does not bind monovalent Aβ1–40 or Aβ1–42 peptide
binding to amyloid plaques in AD brain [13]: most efficacious in binding amyloid plaques in AD brain

DWGKGGRWRLWPGASGKTEA [SDPM2]
Thioflavin T signal decrease [14]: no significant decrease in Thioflavin T signal
effect on high MW Aβ aggregate formation (Aβ1–42 peptide): had no effect on Aβ amyloid formation in vitro
SDPM1-specific antibody titers (SDPM1 / SDPM2 peptide; any condition (Fig 2A)): never showed SDPM1-specific antibody titers under any conditions
antibody titers to SDPM1 and SDPM2 (SDPM1 / SDPM2 peptide; without adjuvant): 2 to 15 µg/mL
Aβ staining levels vs mock-immunized ([6]; S2C): not significantly reduced, though it trended downward compared to mock-immunized animals
GFAP staining signal [10]: no significant changes
Iba1 staining signal [10]: no significant changes
